# Compound activity (PubChem BioAssay)
# HTRA1 inh: inhibitors of human serine peptidase HTRA1; recombinant HTRA1, FP-rhodamine activity-based probe, fluorescence polarization; inhibition, % at 5.96 µM; 340,000 tested, 0.5% active; in the data active = inhibition above about 36%;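 also: 0% = enzyme with DMSO and 100% = wells lacking enzyme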
# rCAG RNA binder: binds r(CAG) RNA repeats. r(CAG) RNA repeat, TO-PRO-1 dye displacement fluorescence. inhibition, % at 3 µM. 370,000 tested, 1.3% active;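 active = inhibition above the plate cutoff, the mean of all test compounds on that plate plus 3 SD, cut at about 35% in these data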;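 also: 0% = DMSO alone and 100% = 100 µM mitoxantrone as full dye displacement; higher means more dye released from RNA so lower well fluorescence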
# ABHD4 inh: ABHD4 (mouse) inhibition, primary FP screen; Q8VD66; AID 720543; inhibition, % at 8.92 µM; purified mABHD4, FP-Rh probe fluorescence polarization; 370,000 tested, 0.54% active;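 active = inhibition exceeding the mean over every tested compound plus 3 SD, cut at about 30% in these data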;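 also: 0% = plate median of compound wells and 100% = S159A mutant with DMSO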
# Target sequence (Q8VD66 whole entry, looked up): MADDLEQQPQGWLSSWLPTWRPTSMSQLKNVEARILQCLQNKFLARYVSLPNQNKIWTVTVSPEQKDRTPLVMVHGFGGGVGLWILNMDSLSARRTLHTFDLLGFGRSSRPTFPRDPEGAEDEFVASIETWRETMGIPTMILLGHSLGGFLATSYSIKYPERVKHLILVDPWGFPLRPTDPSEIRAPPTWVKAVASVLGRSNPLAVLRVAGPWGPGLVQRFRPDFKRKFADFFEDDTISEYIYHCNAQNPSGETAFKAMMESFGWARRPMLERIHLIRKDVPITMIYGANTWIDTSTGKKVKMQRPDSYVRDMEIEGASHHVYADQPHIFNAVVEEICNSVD
#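 Assay system: mABHD4 protein; medium: HEPES pH 7.0, NaCl, Pluronic buffer; dosing: 8.92 µM, single dose; schedule: 45 min + 60 min at 25 °C; signal: FP readout, ex 525 nm / em 598 nm; read-out: normalized percent inhibition of probe labeling; repeats: single replicate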
# PRMT1 inh: inhibitors of human PRMT1. 370,000 tested, 1.3% active. Q99873. inhibition, % at 2.79 µM. AID 652257. recombinant PRMT1, activity-based probe fluorescence polarization;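 active = inhibition above about 21% made by adding two undisclosed values, limit read from the data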
# SIAE inh: human SIAE inhibition, primary screen; inhibition, % at 9.66 µM; AID 1053197; Q9HAT2; 370,000 tested, 0.69% active; SIAE FP-Rh probe binding, fluorescence polarization;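 active = inhibition above a cutoff: mean of compounds within the control limits plus 3 SD of those, cut at about 17% in these data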;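 also: 0% = plate median of compound wells and 100% = probe without SIAE protein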
# SIAE confirm: confirmation of human SIAE inhibitors | shares compounds with SIAE inh | SIAE FP-Rh activity-based probe, fluorescence polarization | inhibition, % at 9.66 µM | 2,300 tested, 13% active | AID 1117263;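 active = mean inhibition of the replicates above the hit cutoff set in the primary screen, cut at about 17% in these data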;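 also: 0% = SIAE with DMSO and probe and 100% = probe without SIAE; inhibitors lower polarization as more probe stays unbound to SIAE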
# Starred values were filed as active, the others as inactive; nt = no result given. Shown are actives, neighbours in structure and some others; about 3.3% of the full set was active somewhere.
SMILES,HTRA1 inh,rCAG RNA binder,ABHD4 inh,PRMT1 inh,SIAE inh,SIAE confirm
CCOC(=O)C1Nc2ccccc2C2c3ccccc3CC12 (stereo not drawn),-26.1,21.4,-10.8,15.9,-4.2,nt
COC(=O)[C@]1(CC(C)C)NC=C(C(=O)c2ccccc2)[C@@H]1c1cccs1,nt,11.7,2.9,-1.5,7.2,nt
COc1ccc(C/C(C)=N/NC(=O)c2cccnc2)cc1,1.4,1.4,7.6,-1.4,18.4*,0.8
CC(C)c1ccc(NC(=S)Nc2cccc3ccccc23)cc1,-6.2,4.7,-1.3,-0.3,17.6*,4.8
COc1ccc2c(c1)[C@@]1(OCCC=C[C@H]1C)C(=O)N2CC1CC1,nt,0.3,4.8,-3.4,7.3,nt
COc1cccc(OCC(O)CN2CCN(c3ccc(Cl)cc3)CC2)c1 (stereo not drawn),0.9,-3.3,-4.7,-5.0,18.5*,0.5
O=C(Nc1ccc2ccccc2c1)c1cn(-c2ccccc2)nc1-c1cccs1,-92.6,24.6,-87.3,-3.7,-107.8,nt
CC(C)(O)c1cc2ccc(C#CCCN3C(=O)c4ccccc4C3=O)cc2c(=O)o1,5.8,1.8,-2.3,2.1,5.2,nt
Cc1ccccc1C(=O)Nc1ccc(S(=O)(=O)Nc2onc(C)c2C)cc1,-7.1,4.8,-0.1,-5.2,1.7,nt
O=C(CCc1ccccc1)N[C@H]1[C@@H](OC(=O)c2ccco2)CCC[C@]12C(=O)N(Cc1ccccc1)c1ccccc12,nt,4.4,5.8,-0.9,3.3,nt
CC1CCC(C(C)C)C(OC(=O)COC(=O)c2cc(O)ccc2N)C1 (stereo not drawn),17.9,5.3,26.4,10.0,19.6*,9.2
O=C(NNC(=O)c1cc2ccccc2cc1O)c1cccs1,13.9,18.1,9.7,3.4,-0.2,nt
Cc1ccc2ccc(C(Nc3ccccc3)c3ccccc3)c(O)c2n1 (stereo not drawn),nt,5.6,-5.2,-3.5,12.3,nt
CC(=O)NNC(=O)CCn1c2c(c3ccccc31)CCCC2,6.7,0.2,-1.6,-3.6,20.2*,-4.8
CCC[C@@H](CN1CCC[C@H]1CN1C(N)=NC[C@@H]1Cc1ccccc1)N1C[C@@H]([C@H](C)CC)N(CCc2ccc(Cl)c(Cl)c2)C1=N,4.4,nt,nt,nt,nt,nt
Oc1ccc(NC(=S)N=Nc2c(O)[nH]c3ccccc23)cc1,14.2,12.1,18.9,-2.6,18.9*,-6.0
CC(C)(C)c1ccc(CN2C(=O)CSC2=O)cc1,-3.4,-1.2,8.2,6.2,-3.9,nt
Cc1[nH]n(-c2ccccc2)c(=O)c1C=Nc1cnc2ccccc2c1,2.6,4.3,0.3,0.7,-6.6,nt
CS(=O)(=O)N(CC(=O)N1CCN(Cc2ccccc2)CC1)c1ccccc1Br,5.1,-7.2,4.4,0.7,19.1*,5.5
CN(c1ccccc1)S(=O)(=O)c1cccc(NC(=O)CSc2ncn[nH]2)c1,-8.9,5.6,-6.7,3.7,18.0*,-0.1
O=C(CCc1ccccc1)Nc1cccc(S(=O)(=O)N2CCOCC2)c1,7.4,-0.1,2.4,2.0,24.7*,-9.7
CC(CCc1ccccc1)NC(=O)CSc1cccc[n+]1[O-] (stereo not drawn),-0.9,-3.5,3.4,-4.3,18.9*,-0.1
NNC(=O)c1oc2nc(-c3ccco3)cc(-c3ccco3)c2c1N,nt,16.4,21.1,38.3*,50.5*,73.9*
Nc1[nH]c(C(=O)c2ccccc2)c(-c2ccc3ccccc3c2)c1C(=O)NC1CC1,nt,5.9,8.2,-4.8,4.8,nt
CCCCN(C(=O)CCC(=O)O)C1CC(=O)N(c2ccc(OCCC)cc2)C1=O (stereo not drawn),-0.8,5.1,-2.2,1.7,-3.6,nt
SMILES,HTRA1 inh,rCAG RNA binder,ABHD4 inh,PRMT1 inh,SIAE inh,SIAE confirm
C[C@@H]1CCCN1c1ccc2c(c1)O[C@H]1CCN(C1)S2(=O)=O,nt,2.3,5.0,1.5,9.0,nt
Cc1ccc(NC(=O)CN2C(=O)N/C(=C/c3ccco3)C2=O)cc1,8.7,21.4,2.9,17.4,10.8,nt
CS(=O)(=O)c1ccc(Cl)c(NC(=O)c2cccc(N3C(=O)CCC3=O)c2)c1,-0.3,-0.6,5.9,2.5,19.3*,3.2
COc1ccc(OCc2cc(C(=O)N3CCCC(O)C3)no2)c2ccccc12 (stereo not drawn),-0.6,10.9,1.7,0.1,17.6*,0.3
O=C(COc1ccc(Cl)cc1Cl)NCCN1CCCC1,3.0,-1.3,0.3,-3.8,-2.3,nt
CCSc1nnc(NC(=O)[C@@H](NC(=O)c2cccc(C)c2)C(C)C)s1,-8.9,0.9,4.1,-2.3,4.2,nt
COc1ccc(-c2ccc3c(n2)CCCN3S(=O)(=O)c2ccccc2C)cc1,nt,4.2,-5.8,-1.8,1.6,nt
CCCNC(=O)C(Cc1ccc(F)cc1)NC(=O)c1ccc(C#N)cc1 (stereo not drawn),-0.1,-5.5,5.7,-2.6,19.7*,-4.1
CCOC(=O)Cc1csc(NS(=O)(=O)c2ccc(F)cc2)n1,5.3,6.3,3.9,1.4,19.2*,-0.8
COc1cc(/C=N/N=C2/NC(=O)C(c3ccccc3)S2)ccc1O (stereo not drawn),6.1,26.9,21.2,-0.6,18.7*,9.0
CCCCN(C(=O)CCNC(=O)NC12CC3CC(CC(C3)C1)C2)c1c(N)n(CCC)c(=O)[nH]c1=O,-2.7,-4.6,-7.6,0.1,5.1,nt
Cc1cc(C)cc(NC2=CC(=O)CC(c3ccco3)C2)c1 (stereo not drawn),-3.1,-1.4,8.4,2.2,6.1,nt
CC1CCCN(c2nc3c(c(=O)[nH]c(=O)n3C)n2CCCc2ccccc2)C1 (stereo not drawn),-3.3,2.0,1.9,-2.5,18.5*,5.0
CCOc1ccc(OCC)c(NC(=O)Nc2ccc3c(c2)N(C)C(=O)CS3)c1,-1.8,10.9,10.1,-0.3,21.8*,1.1
O=C(CSc1nnc(CNC(=O)c2ccccc2)o1)NCc1ccc2c(c1)OCO2,0.9,-2.8,2.1,2.5,-5.3,nt
CCN(Cc1ccccc1)C(=O)C1CCN(CC2CC=CCC2)CC1 (stereo not drawn),8.8,-1.3,3.7,-5.5,21.6*,0.8
COC(=O)CCCNC(=O)CCc1nnc(-c2ccc(-c3ccccc3)cc2)o1,6.6,-6.8,0.8,-1.9,18.1*,0.4
Cc1ccc2nc(-c3ccc(Cl)cc3)c(Cc3cccc(F)c3)n2c1,nt,4.9,-10.3,1.4,-10.2,nt
O=C(CSc1nc2[nH]ncc2c(=O)[nH]1)Nc1cccc(Cl)c1,-0.3,5.0,1.1,0.8,-4.5,nt
COc1ccc(C)cc1N(CC(=O)N1CCCC1)S(C)(=O)=O,2.5,-2.2,1.8,2.4,17.5*,-0.7
Nc1c(C(=O)NCc2ccccc2)sc2nc(N3CCOCC3)c3c(c12)CCCC3,-47.9,-1.9,6.6,6.3,19.0*,5.1
CCOC(=O)c1[nH]c2ccccc2c1NC(=O)c1cc(OC)c(OC)c(OC)c1,-7.3,-3.0,5.6,-2.0,-2.8,nt
